Active and inactive are the calls of the source. No cut-off for these calls is given here.
Key:
Schistosoma mansoni [1] = experiment: Antischistosomal activity against adult female Schistosoma mansoni assessed as damaged tegument in anterior region at 20 uM incubated for 48 hrs by scanning electron microscopy analysis; type: functional, organism-based
Summary of the method: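 Adult couples were taken by perfusion into supplemented RPMI, one couple per well, and adapted 2 h at 37°C, 5% CO2. They were exposed to 20 μM GSK343 or 0.1% DMSO for 24 and 48 h. Fixation used modified Karnovsky with osmium post-fix, followed by ethanol dehydration, critical-point drying, gold sputtering and scanning electron microscopy of tegument surfaces.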

Schistosoma mansoni [2] = experiment: Antischistosomal activity against adult female Schistosoma mansoni assessed as presence of fissures in egg shell at 20 uM incubated for 24 to 48 hrs by scanning electron microscopy analysis; type: functional, organism-based; details: time 24-48 hrs
Summary of the method: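 Eggs released by couples kept 24 or 48 h with 20 μM GSK343 or 0.1% DMSO in supplemented RPMI were fixed in modified Karnovsky with osmium post-fix. They were dehydrated, critical-point dried, gold-coated and imaged by SEM; total egg area dimension was measured.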

Schistosoma mansoni [3] = experiment: Antischistosomal activity against Schistosoma mansoni assessed as increased caspase 3/7 activity at 20 uM incubated for 48 hrs by Caspase 3/7 reagent based luminescence assay; type: functional
Summary of the method: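 2,000 schistosomula per well were kept in supplemented M169 with 20 μM GSK343 or 0.1% DMSO for 48 h. Medium was replaced, reporter lysis buffer added, then Caspase-Glo 3/7 reagent for 3 h in the dark with agitation before reading luminescence. The negative control lacked reagent. Three experiments, each with 20,000 schistosomula.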

Schistosoma mansoni [4] = experiment: Antischistosomal activity against female Schistosoma mansoni assessed as down-regulated Tyrosinase 2 mRNA level at 20 uM incubated for 48 hrs by RT-qPCR analysis; type: functional, organism-based
Summary of the method: (§1)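 Schistosomula (supplemented M169) or adult worms (supplemented RPMI) were treated 48 h with 20 μM GSK343 or 0.1% DMSO at 37°C, 5% CO2. qPCR normalizer genes were chosen from RNA-seq data as those with TPM >1 and a treated/control ratio of 0.9–1.1 that were not differentially expressed. Relative expression was calculated by comparative Ct; significance by t-test.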

Schistosoma mansoni [5] = experiment: Antischistosomal activity against Schistosoma mansoni assessed as increased H3K27me1 level in schistosomula at 20 uM incubated for 48 hrs by Western blotting analysis; type: functional, organism-based
Summary of the method: (§2)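 About 10,000 schistosomula were treated 48 h with 20 μM GSK343 or vehicle, then sonicated in Triton X-100 lysis buffer with PMSF and protease inhibitors. Supernatant nuclear extract (BCA-quantified, 10 μg) was run on 15% SDS-PAGE and blotted to nitrocellulose. Blots were probed with mark-specific monoclonal antibodies, then IRDye secondaries; infrared imaging was used and signals were normalized to total H3. t-test.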

Schistosoma mansoni [6] = experiment: Antischistosomal activity against adult Schistosoma mansoni assessed as decreased H3K27me3 level at 20 uM incubated for 48 hrs by Western blotting analysis; type: functional, organism-based
Summary of the method: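 Fifty adult worm pairs were treated 48 h with 20 μM GSK343 or vehicle in supplemented RPMI/10% FBS, then lysed in Triton buffer. Nuclear pellets were acid-extracted overnight in 0.25 M HCl at 4°C and histones were TCA-concentrated. 10 μg went on 15% SDS-PAGE and nitrocellulose, probed with anti-H3K27me3, K9ac, K27ac or K4me3, then IRDye secondaries; infrared densitometry was normalized to anti-H3. Three biological replicates; t-test.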

Schistosoma mansoni [7] = experiment: Antischistosomal activity against Schistosoma mansoni assessed as decreased H3K27me3 level in schistosomula at 20 uM incubated for 48 hrs by Western blotting analysis; type: functional, organism-based; summary of the method: as §2
Schistosoma mansoni [8] = experiment: Antischistosomal activity against adult Schistosoma mansoni assessed as decreased motility incubated for 24 hrs by inverted microscope analysis relative to control; type: functional; design: scale not given: the % may be the effect or the level left
Summary of the method: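 Paired adult worms were cultured in RPMI/10% FBS with antibiotics at 37°C, 5% CO2, with GSK343 or 0.1% DMSO. They were viewed by inverted microscope at 3, 6, 12, 24 and 48 h. Motility was scored on a 0–3 scale (3 full movement, 1.5 partial or immobile but alive, 0 dead); death meant no movement over more than 2 min. Pairing was recorded. Three experiments, each with 10 pairs; mean ± SD.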

Schistosoma mansoni [9] = experiment: Antischistosomal activity against juvenile Schistosoma mansoni assessed as destroyed oral sucker at 20 to 50 uM incubated for 48 hrs by scanning electron microscopy analysis; type: functional, organism-based; details: in the assay text read “at 50 uM” for “at 20 to 50 uM”
Summary of the method: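 Juvenile worms recovered by perfusion, five per well in supplemented RPMI (10% FBS, antibiotics, 37°C, 5% CO2), 2 h adaptation, then exposed 48 h to compound or 0.1% DMSO. Fixed in modified Karnovsky reagent (pH 7.4), washed in cacodylate buffer, post-fixed 1 h in 1% osmium tetroxide, ethanol-dehydrated, critical-point dried, gold-sputtered and imaged by scanning electron microscopy.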

Schistosoma mansoni [10] = experiment: Antischistosomal activity against Schistosoma mansoni assessed as schistosomula living cells at 10 to 50 uM incubated for 24 to 72 hrs by fluorescein diacetate staining based fluorescence microscope analysis; type: functional, organism-based; details: dose 10-50 µM, time 24-72 hrs
Summary of the method: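 Schistosomula were cultured in supplemented M169 with 10–50 μM GSK343 or 0.1% DMSO for 24, 48 and 72 h. A fresh well set was used per time point, with 2 μg/mL propidium iodide (dead) plus 0.5 μg/mL fluorescein diacetate (live) added. Parasites were read immediately by light and fluorescence microscopy; percent viable was computed against total parasites. About 3600 schistosomula per condition over four biological replicates; 70% ethanol served as positive control.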

Schistosoma mansoni [11] = experiment: Antischistosomal activity against Schistosoma mansoni assessed as down-regulated FGFR substrate 3 mRNA level in schistosomula at 20 uM incubated for 48 hrs by RT-qPCR analysis; type: functional, organism-based; summary of the method: as §1
Schistosoma mansoni [12] = experiment: Antischistosomal activity against female Schistosoma mansoni assessed as down-regulated p14 mRNA level at 20 uM incubated for 48 hrs by RT-qPCR analysis; type: functional, organism-based
Schistosoma mansoni [13] = experiment: Antischistosomal activity against female Schistosoma mansoni assessed as down-regulated ESP mRNA level at 20 uM incubated for 48 hrs by RT-qPCR analysis; type: functional, organism-based; summary of the method: as §1
Schistosoma mansoni [14] = experiment: Cytotoxicity against adult Schistosoma mansoni assessed as reduction in ATP quantification at 50 uM incubated for 48 hrs by CellTiter-Glo Luminescent assay relative to control; type: functional; design: scale not given: the % may be the effect or the level left
Summary of the method: (§3)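 Worm pairs in supplemented RPMI (10% FBS, 37°C, 5% CO2) exposed 48 h to compound or 0.1% DMSO. ATP measured by luminescence in freshly lysed worms and expressed as % of vehicle signal; three replicate experiments, 10 pairs each, mean ± SD.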

Schistosoma mansoni [15] = experiment: Cytotoxicity against Schistosoma mansoni assessed as reduction in total ATP content at 20 uM incubated for 2 days by CellTiter-Glo Luminescent assay relative to control; type: functional; design: scale not given: the % may be the effect or the level left; details: time 2 day
Summary of the method: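 Newly transformed schistosomula pre-cultured 16 h in M169 with 2% FBS, serotonin, hypoxanthine, hydrocortisone, triiodothyronine and antibiotics at 37°C, 5% CO2, then 100–120 per well exposed up to 5 days to compound or 0.1% DMSO. ATP in intact larvae read by luminescence, expressed as % of vehicle; three replicate experiments, two-way ANOVA.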

Schistosoma mansoni [16] = experiment: Cytotoxicity against adult Schistosoma mansoni assessed as reduction in ATP quantification at 20 uM incubated for 48 hrs by CellTiter-Glo Luminescent assay relative to control; type: functional; design: scale not given: the % may be the effect or the level left; summary of the method: as §3
Schistosoma mansoni [17] = experiment: Antischistosomal activity against female Schistosoma mansoni assessed as down-regulated p48 mRNA level at 20 uM incubated for 48 hrs by RT-qPCR analysis; type: functional, organism-based

For `CCCc1cc(C)[nH]c(=O)c1CNC(=O)c1cc(-c2ccnc(N3CCN(C)CC3)c2)cc2c1cnn2C(C)C`, the Activity (Schistosoma mansoni [1]) was “Active”, the Activity (Schistosoma mansoni [2]) was “Active” and the “fold change (FC)” value (Schistosoma mansoni [3]) was 17. The Activity (Schistosoma mansoni [4]) was “Active”, the Activity (Schistosoma mansoni [5]) was “Active” and the Activity (Schistosoma mansoni [6]) was “Active”. The Activity (Schistosoma mansoni [7]) was “Active”, the Activity (Schistosoma mansoni [8]) was 50% and the Activity (Schistosoma mansoni [9]) was “Active”. The Activity (Schistosoma mansoni [10]) was “Active”, the Activity (Schistosoma mansoni [11]) was “Active” and the Activity (Schistosoma mansoni [12]) was “Active”. The Activity (Schistosoma mansoni [13]) was “Active”, the Activity (Schistosoma mansoni [14]) was <20% and the Activity (Schistosoma mansoni [15]) was 40%. For the same molecule, the Activity (Schistosoma mansoni [16]) was 50% and the Activity (Schistosoma mansoni [17]) was “Active”.

Source: ChEMBL document CHEMBL5715959, “Inhibition of histone methyltransferase EZH2 in Schistosoma mansoni in vitro by GSK343 reduces egg laying and decreases the expression of genes implicated in DNA replication and noncoding RNA metabolism” (2018)
